# Only some compounds are listed: those with a hit (about 3.7% of all), similar ones and a draw of the others.
# Redox H2O2 prof – compounds producing H2O2 with reducing agent – biochemical, NIH compound library profiling, artefact control for MLSCN library redox annotation, primary screen. DTT-dependent redox cycling H2O2, phenol red/HRP absorbance; 100% = 100 µM peroxide control, 0% = buffer. activation, % at 10 µM. 0.03% of 200,000 active. AID 878;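 active = activation of at least 50% relative to the plate's high and low controls in the primary single-dose screen; inactive = activation below 50%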;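 also: compound incubated with DTT at 0.8 mM final as the reducing agent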
# ROMK primary – human ROMK K+ channel modulation, primary screen | Tet-inducible ROMK, thallium flux fluorescence; actives lie on both sides | B-score at 10 µM | 2% of 130,000 active | AID 1918;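 active = signal ratio slope over the read window, or its plate-corrected B-score, at least 3 SD from the plate mean, either direction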;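 also: B-score of the F/F0 ratio slope over 7 to 12 s after thallium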
# MT stabilize HCS – microtubule stabilizers in HeLa cells; HeLa tubulin immunostaining HCS, 24 h; share of cells brighter than vehicle mean+2SD; % tubulin-high responders, % at 10 µM; 0.83% of 200,000 active;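 active = plate Z-score above 3 for both tubulin-high and condensed-nucleus cell shares, with cell loss under 80%, at 10 µM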;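 also: anti alpha tubulin signal scored within the nucleus-defined area of each cell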
# bCat nuc transl – alters nuclear translocation of beta-catenin in HeLa cells | immunofluorescence imaging | nuclear translocation activity, % at 5 µM | 0.3% of 190,000 active | AID 1665;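 active = nuclear translocation activity above 50% at 5 µM, with a well cell count of 50 or more; inconclusive = wells under 50 cells across six images, flagged as toxic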;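 also: per-cell ratio of nuclear to cytoplasmic median beta-catenin stain intensity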
#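 Test system: human HeLa cell line; Doses: 5 µM primary, 0.02–20 µM confirmation; Incubation: 24 h compound exposure, 37°C; Detection: beta-catenin immunofluorescence imaging with DAPI; Read-out: beta-catenin nuclear/cytoplasmic ratio, % activation.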
# KCC2 mod – modulates chloride dependent transport by human KCC2; Q9H2X9; KCC2 cells, thallium flux FluoZin-2 fluorescence; B-score of Tl+ flux slope (higher = more flux/activation; lower = inhibition) at 10 µM; 2.2% of 190,000 active;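 active = thallium flux slope and its plate-corrected score both differing from the plate sample mean at a set confidence after two filtering rounds, in either direction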;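 also: slope of fluorescence scaled to starting intensity during 10 to 20 s after thallium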
# ROMK hit retest – confirmation of human ROMK potassium channel modulators; ROMK thallium flux, fluorescence ratio; active compounds read low; shares compounds with ROMK primary; normalized thallium flux (F/F0 slope) at 10 µM; 54% of 3,000 active;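 active = Flux at 10 µM at least 3 SD below or above vehicle control mean in one or both replicates; inconclusive = no clear call, values can overlap the other calls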
# Hits are given with their value; i = inactive; ? = inconclusive; nt = not tested or not shown.
SMILES,Redox H2O2 prof,ROMK primary,MT stabilize HCS,bCat nuc transl,KCC2 mod,ROMK hit retest
CN(C)C(=O)Nc1cccc(OC(=O)N(C)C)c1,i,nt,i,i,nt,i
COc1cc2c(cc1OC)-c1c(OC)c(OC)c(OC)c3ccnc(c13)C2=O,i,-4.78,i,nt,i,0.0479
CN(CCCCC(=O)/C=N/O)Cc1ccccc1 (tested in a mixture with another compound),i,3.25,i,nt,nt,i
Cc1ccc2c(c1)C1CN(C)CCC1N2C(=O)/C=C/c1ccc2c(c1)OCO2 (stereo not drawn),i,i,i,i,i,nt
O=C1NC(=O)C(=Cc2cc3c(cc2[N+](=O)[O-])OCO3)C(=O)N1,i,i,i,i,i,nt
CC12CN3CN(C1)CC(C)(C3)C2=NO,i,i,i,i,i,nt
CCOc1ccc(-c2c(C)n(-c3ccc(OCC)cc3)c3[n+]2CCCCC3)cc1,nt,nt,nt,i,i,0.0426
CCC(=O)N1N=C2C3CCN(CC3)C2C1c1ccc(C)cc1 (stereo not drawn),i,i,i,i,i,nt
Cc1cc(C)cc(NC2=NCCCS2)c1,i,i,i,i,i,nt
O=C(CN1CCCCC1)c1ccc2c(c1)OCO2,nt,i,nt,i,i,nt
CC(=O)c1ccc2c(c1)OCO2,i,3.04,i,i,i,i
CN(C)C(=O)Oc1cccc(NC(=O)c2ccccc2C(F)(F)F)c1,nt,nt,nt,i,i,nt
CCn1c(O)c(/C=N/NC(=O)c2ccccc2)c(=O)n(CC)c1=S,nt,nt,nt,i,i,0.0562
COC(=O)C1=Nc2ccccc2/C1=C\c1c(O)n(-c2cc(OC)ccc2OC)c(=O)[nH]c1=O,i,i,i,nt,i,nt
CN1C2CCC1/C(=C/c1ccccn1)C(=O)/C2=C\c1ccccn1,i,-3.78,i,?,nt,0.0431
CCC(C)n1c(O)c(/C=N/Nc2ccccc2)c(=O)[nH]c1=S (stereo not drawn),i,nt,i,i,i,nt
C=C(COC(=O)CCC(=O)O)CC1CC(O)[C@]2(C)OC3CC4OC5C[C@]6(C)O[C@]7(C)CCC8OC9C[C@]%10(C)OC%11C(C)=CC(=O)OC%11CC%10OC9C[C@@H](C)C8OC7CC6O[C@]5(C)C/C=C\C4OC3CC2O1 (stereo partly drawn),nt,nt,nt,i,i,i
COc1ccc(CCC(C)NCCc2ccccc2)cc1 (stereo not drawn),i,-3.89,i,nt,i,0.0619
CCc1ccc(-n2c(O)c(C(C)=O)c(=O)[nH]c2=O)cc1 (tested in a mixture with another compound),nt,nt,nt,i,i,nt
Cc1noc(C)c1C(=O)N1CCC2(CC1)OCCO2,i,3.05,i,i,i,i
C/C(=N\NC(N)=O)c1c(O)n(C)c(=O)n(C)c1=O,i,i,i,i,i,nt
CCOC(=O)c1c(C)n(Cc2ccc3c(c2)OCO3)c2ccc(O)cc12,i,i,i,i,i,nt
COc1ccc(CCNC2CCCCC2)cc1,i,i,i,i,i,nt
CC1=CC(=O)OC2CC3OC4C[C@@H](C)C5OC6CC7O[C@]8(C)C/C=C\C9OC%10CC%11OC(CC(C)CO)CC(O)[C@]%11(C)OC%10CC9OC8C[C@]7(C)O[C@]6(C)CCC5OC4C[C@]3(C)OC12 (stereo partly drawn),i,nt,i,i,i,nt
O=c1[nH]c(=O)n(-c2ccc(Cl)cc2)c(O)c1C=NCCN1CCCCC1,i,i,i,i,i,nt
SMILES,Redox H2O2 prof,ROMK primary,MT stabilize HCS,bCat nuc transl,KCC2 mod,ROMK hit retest
O=C1NC(=O)C(=Cc2ccc(OCC(=O)N3CCOCC3)cc2)C(=O)N1,i,i,i,i,i,nt
Cc1ccc(CN2C(=O)NC(=O)C3(Cc4c(nc5ccccn5c4=O)N4CCCCCC43)C2=O)cc1 (stereo not drawn),i,-2.93,i,nt,i,0.0643
Cc1cccc(N2C(=O)NC(=O)/C(=C/c3cc4c(cc3[N+](=O)[O-])OCO4)C2=O)c1,i,-2.8,i,i,i,0.0561
O=Cc1c(C(=O)O)n(Cc2ccc(Cl)cc2)c2ccccc12,i,nt,i,i,i,0.0525
Cc1ccccc1N1C(=O)NC(=O)/C(=C/c2ccc(N3CCOCC3)o2)C1=O,nt,nt,nt,i,i,nt
O=C1NC(=O)N(c2ccc3c(c2)OCO3)C(=O)/C1=C\c1ccc(N2CCCCC2)o1,i,nt,i,i,i,0.0524
Cc1occc1C(=O)N1CCC2(CC1)OCCO2,i,nt,i,i,i,nt
N#CSCC(=O)N1c2ccccc2CCc2ccccc21,i,-3.92,i,i,i,0.0456
CCC(C)c1ccc(N2C(=O)NC(=O)/C(=C/c3cccn3CCOc3ccc(C)cc3)C2=O)cc1 (stereo not drawn),i,nt,i,i,i,0.0472
Cc1oc(-c2ccccc2Cl)nc1CN1C(=O)CN=C(c2ccccc2)c2ccccc21,i,-2.76,i,i,i,0.0576
CCCCn1c(C)c(C(=O)OCC)c2c(CN3CCOCC3)c(O)ccc21,i,-2.32,i,i,nt,0.0657
CCOP(=S)(OCC)N1CCOCCOCCN(P(=S)(OCC)OCC)CCOCCOCC1,i,-2,i,i,i,i
CCCCC(C)C(OC(=O)CC(CC(=O)O)C(=O)O)C(CC(C)CC(O)CCCCC(O)CC(O)C(C)N)OC(=O)CC(CC(=O)O)C(=O)O (stereo not drawn),i,i,i,i,i,nt
CCCCCCn1c(=O)c(C(=O)Nc2c(C)n(C)n(-c3ccccc3)c2=O)c(O)c2ccccc21,nt,nt,nt,i,i,nt
CCOP(=O)(OCC)C1(C(=O)O)CCCC1,nt,nt,nt,i,i,nt
c1cc(C2N3CCCN2CC3)ccn1 (stereo not drawn),nt,nt,nt,i,nt,nt
CCNC(=O)C1OC(n2cnc3c(N)ncnc32)C(O)C1O (stereo not drawn),i,4.29,i,nt,nt,?
CCCCCc1nc2c(c(=O)c3ccccc3n2C)c(=O)n1C1CCCCCC1,i,nt,i,i,i,0.0529
Cc1ccccc1-n1c(/C=C/c2ccccn2)nc2ccccc2c1=O,nt,nt,nt,i,nt,nt
Cc1cccc(N2C(=O)NC(=O)/C(=C\c3cc(C)n(-c4sc5c(c4C#N)CCCC5)c3C)C2=O)c1C,i,nt,i,i,i,nt
Cn1c(O)c(/C=C/C=Nc2ccccc2)c(=O)n(C)c1=S,i,nt,i,nt,i,0.0459
CC(=O)OC1(c2ccccc2)CC(C(C)(C)C)CN(C(C)(C)C)C1 (stereo not drawn),i,i,i,i,i,nt
Cc1ccc2c(c1)C1CN(C)CCC1N2C(=O)/C(C#N)=C/c1ccc2c(c1)OCO2 (stereo not drawn),i,-3.12,i,i,i,0.053
COc1cc(N2CCOCC2)ccc1/C=C1\C(=O)NC(=O)N(C2CCCCC2)C1=O,i,-2.52,i,i,i,i
CCOC(=O)c1c(-n2c(C)cc(C=C3C(=O)NC(=O)NC3=O)c2C)sc2c1CCCC2,i,-4.66,i,i,i,?
CCCCCc1nc2ccccc2c(=O)n1-c1ccccc1[N+](=O)[O-],i,i,i,i,i,nt
CCOP(=O)(OCC)c1cc(C)c(O)c(C(C)(C)C)c1,nt,nt,nt,i,i,nt

# Screening results: PubChem BioAssay, several laboratories
